Published values from different studies.
Compare with care: the assays were run in different laboratories.
Target: Serine/threonine-protein kinase 32B (STK32B, Homo sapiens, UniProt Q9NY57)

With `FC(F)(F)c1ccc2c(c1)nc(-c1cccnc1)n2C1CC1` the remaining binding was 100% (cell-free assay, competition with immobilised ligand; 1 µM).
For `CN(CCCC(F)(F)F)c1nccc(-c2cnn3ncccc23)n1`, the remaining binding was 87% (binding; 1 µM).
`O=C(NCCCC1CCCCC1)c1ccc(CNC(=O)c2cnn(-c3ccccc3)c2C(F)(F)F)cc1` gave a remaining binding of 100% (cell-free assay, competition with immobilised ligand; 0.1 µM).
`Nc1ncc2c(n1)-c1c([nH]c3ccc(C#CC4CC4)cc13)CCCC2` gave a remaining binding of 100% (binding, competition with immobilised ligand; 1 µM).
For `COc1cnc(Nc2cccc(S(N)(=O)=O)c2)nc1N1CCN(c2ccccc2)C(=O)C1`, the remaining binding was 90% (binding, competition with immobilised ligand; 1 µM).
`FC(F)(F)Oc1cccc(-c2cnc3ccc(-c4ccncc4)nn23)c1` gave a remaining binding of 97% (binding, competition with immobilised ligand; 5 µM).
With `C[C@H](c1cccc(C#N)c1)n1cc(Cl)cc(C(N)=O)c1=N` the remaining binding was 100% (cell-free assay, competition with immobilised ligand; 1 µM).
`c1cnn2ncc(-c3ccnc(N4CCC45COC5)n3)c2c1` gave a remaining binding of 93% (binding; 1 µM).
`O=C1NC(c2ccccn2)Sc2ccccc21` (centres unmarked) has a remaining binding of 100% (cell-free assay, competition with immobilised ligand; 1 µM).
The remaining binding of `CN(C)c1nccc(-c2cnc3ncccn23)n1` is reported as 88% (binding; 1 µM).
For `O=C(Nc1c[nH]nc1C(=O)NC1CCNCC1)c1cc(F)cc(F)c1`, the remaining binding was 57% (binding, competition with immobilised ligand; 1 µM).
`O=C(NCCCN1CCOCC1)c1ccc(Nc2nccc(-c3cc4ccccc4s3)n2)cc1` has a remaining binding of 100% (binding, competition with immobilised ligand; 1 µM).
The remaining binding of `N[C@H]1CCN(c2nccc(-c3cnn4ncccc34)n2)C1` is reported as 100% (binding; 1 µM).
`O=C(c1ccc(Nc2ncc(Cl)c(-c3cc4ccccc4s3)n2)cc1)N1CCC(N2CCCC2)CC1` gave a remaining binding of 100% (binding, competition with immobilised ligand; 1 µM).
`Cc1c(NC(=O)c2cc(C(N)=O)nc3cc(F)ccc23)c(C(F)(F)F)nn1Cc1ccc(C#N)cc1` has a remaining binding of 100% (cell-free assay, competition with immobilised ligand; 1 µM).
With `COc1cnc(Nc2cccc(S(N)(=O)=O)c2)nc1N1CCN(c2ccccc2)CC1` the remaining binding was 100% (binding, competition with immobilised ligand; 1 µM).
`CC1CCCN1c1nccc(-c2cnn3ncccc23)n1` (centres unmarked) has a remaining binding of 100% (binding; 1 µM).
The remaining binding of `Cc1cnc(Nc2ccc(C(=O)N3CCC(N4CCCC4)CC3)cc2)nc1-c1cc2ccccc2s1` is reported as 100% (binding, competition with immobilised ligand; 1 µM).
The remaining binding of `C[C@H]1CCN(c2nccc(-c3cnn4ncccc34)n2)C1` is reported as 100% (binding; 1 µM).
`CO[C@@H](C)c1c(Nc2ccc([C@H](N(C)C(=O)C3CCS(=O)(=O)CC3)C(F)(F)F)cc2)cnc2cc(Cl)nn12` has a remaining binding of 89% (cell-free assay, competition with immobilised ligand; 1 µM).
